Test results as given in ChEMBL document CHEMBL1240306, “Allosteric inhibitors of Bcr-abl-dependent cell proliferation” (Nat Chem Biol, 2006).

Experiments:
[1] = target: Tyrosine-protein kinase Fes/Fps (Homo sapiens) (UniProt P07332); experiment: Inhibition of human Fes activity at 10 uM by radiometric assay
[2] = target: Mitogen-activated protein kinase 9 (Homo sapiens) (UniProt P45984); experiment: Inhibition of human JNK2alpha2 activity at 10 uM by radiometric assay
[3] = Antiproliferative activity against mouse BA/F3 Bcr-abl negative cells expressing Tel-PDGFRbeta kinase assessed as proliferation after 48 hrs by MTT assay; type: functional, cell-based; conditions: BaF3, 48 h
Outline: (§1)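 Cells seeded at 0.3–0.6 × 10^6/ml in duplicate or triplicate with increasing compound (0.005–10 μM), 37 °C, 5% CO2, 48 h. Viability by MTT dye reduction, expressed as % growth of DMSO-treated cells; IC50 from dose-response curves. Ba/F3 lines carry geneticin selection (1 mg/ml) in RPMI-1640/10% FBS; parental Ba/F3 kept with 10 U/ml murine IL-3.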

[4] = target: Fibroblast growth factor receptor 3 (Homo sapiens) (UniProt P22607); experiment: Inhibition of human FGFR3 activity at 10 uM by radiometric assay
[5] = target: Mitogen-activated protein kinase 12 (Homo sapiens) (UniProt P53778); experiment: Inhibition of human SAPK3 activity at 10 uM by radiometric assay
[6] = Cytotoxic activity against mouse 32D cells transfected with p210 Bcr-abl; type: cell-based
[7] = Antiproliferative activity against mouse BA/F3 Bcr-abl negative cells expressing FIt3-ITD kinase assessed as proliferation after 48 hrs by MTT assay; type: functional, cell-based; conditions: BaF3, 48 h; outline: as §1
[8] = target: Mitogen-activated protein kinase 1 (Homo sapiens) (UniProt P28482); experiment: Inhibition of human MAPK1 activity at 10 uM by radiometric assay
[9] = target: Angiopoietin-1 receptor (Homo sapiens) (UniProt Q02763); experiment: Inhibition of human Tie2 activity at 10 uM by radiometric assay
[10] = target: Insulin receptor (Homo sapiens) (UniProt P06213); experiment: Inhibition of human IR activity at 10 uM by radiometric assay
Sequence of Insulin receptor (Homo sapiens) (P06213 28-758 limits assumed): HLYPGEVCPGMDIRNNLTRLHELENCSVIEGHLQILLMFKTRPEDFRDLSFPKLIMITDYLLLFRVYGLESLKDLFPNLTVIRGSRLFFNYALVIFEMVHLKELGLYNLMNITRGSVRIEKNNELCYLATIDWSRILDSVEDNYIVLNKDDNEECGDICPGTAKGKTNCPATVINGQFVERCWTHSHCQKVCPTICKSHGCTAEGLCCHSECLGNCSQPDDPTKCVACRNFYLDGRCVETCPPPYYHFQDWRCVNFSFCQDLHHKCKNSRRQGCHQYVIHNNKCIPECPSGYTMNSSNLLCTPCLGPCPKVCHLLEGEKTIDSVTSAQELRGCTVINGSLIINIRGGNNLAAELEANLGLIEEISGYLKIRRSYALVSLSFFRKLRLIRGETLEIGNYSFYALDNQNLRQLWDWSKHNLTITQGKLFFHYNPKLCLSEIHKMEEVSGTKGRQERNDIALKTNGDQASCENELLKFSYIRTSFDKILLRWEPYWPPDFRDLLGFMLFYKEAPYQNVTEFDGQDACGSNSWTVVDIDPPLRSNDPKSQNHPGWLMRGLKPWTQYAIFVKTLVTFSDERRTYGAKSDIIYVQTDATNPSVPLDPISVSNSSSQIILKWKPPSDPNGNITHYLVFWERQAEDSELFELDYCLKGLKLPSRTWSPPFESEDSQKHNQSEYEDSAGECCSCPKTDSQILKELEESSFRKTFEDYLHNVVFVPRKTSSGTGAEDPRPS
Sequence of Insulin receptor (Homo sapiens) (P06213 763-1382 limits assumed): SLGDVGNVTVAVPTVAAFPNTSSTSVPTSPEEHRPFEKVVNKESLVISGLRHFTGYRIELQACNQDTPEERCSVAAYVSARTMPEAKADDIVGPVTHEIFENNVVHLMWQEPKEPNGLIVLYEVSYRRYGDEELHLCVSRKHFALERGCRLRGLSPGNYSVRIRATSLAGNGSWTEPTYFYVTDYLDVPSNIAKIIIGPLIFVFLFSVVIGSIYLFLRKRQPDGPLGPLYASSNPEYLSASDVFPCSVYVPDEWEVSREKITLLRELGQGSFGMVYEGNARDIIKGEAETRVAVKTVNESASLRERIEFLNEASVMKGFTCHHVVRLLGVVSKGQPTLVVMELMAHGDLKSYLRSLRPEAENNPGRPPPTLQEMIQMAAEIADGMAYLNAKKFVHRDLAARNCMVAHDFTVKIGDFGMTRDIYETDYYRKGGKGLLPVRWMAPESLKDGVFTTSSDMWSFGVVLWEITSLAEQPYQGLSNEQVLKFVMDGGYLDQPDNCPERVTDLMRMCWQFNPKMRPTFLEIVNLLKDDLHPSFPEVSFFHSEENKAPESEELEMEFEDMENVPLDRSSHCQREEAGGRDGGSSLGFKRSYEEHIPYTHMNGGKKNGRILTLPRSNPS

[11] = Antiproliferative activity against human M07e Bcr-abl negative cells expressing stem cell factor assessed as proliferation after 48 hrs by MTT assay; type: functional, cell-based; conditions: M-07e
Outline: (§2)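 Human megakaryoblastic Mo7e cells grown in RPMI-1640, 20% FBS, with either 5 ng/ml human GM-CSF or 200 ng/ml stem cell factor (c-kit-driven growth). Compound up to 10 μM, 48 h at 37 °C; viability read by MTT reduction relative to DMSO-treated cells.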

[12] = target: Tyrosine-protein kinase ZAP-70 (Homo sapiens) (UniProt P43403); experiment: Inhibition of human ZAP-70 activity at 10 uM by radiometric assay
HL-60 = experiment: Antiproliferative activity against human HL60 Bcr-abl negative cells assessed as cell viability after 48 hrs by MTT assay; type: functional, cell-based; conditions: HL-60, 48 h; outline: as §1
[13] = target: Vascular endothelial growth factor receptor 2 (Homo sapiens) (UniProt P35968); experiment: Inhibition of human KDR activity at 10 uM by radiometric assay
[14] = Antiproliferation activity against mouse BA/F3 cells expressing Bcr-abl assessed as cell viability after 48 hrs by MTT assay; type: functional, cell-based; conditions: BaF3, 48 h; outline: as §1
[15] = target: Insulin-like growth factor 1 receptor (Homo sapiens) (UniProt P08069); experiment: Inhibition of human IGF-1R activity at 10 uM by radiometric assay
[16] = target: Platelet-derived growth factor receptor beta (Homo sapiens) (UniProt P09619); experiment: Inhibition of human PDGFR-beta activity at 10 uM by radiometric assay
[17] = target: Cytoplasmic tyrosine-protein kinase BMX (Homo sapiens) (UniProt P51813); experiment: Inhibition of human Bmx activity at 10 uM by radiometric assay
[18] = Antiproliferative activity against mouse BA/F3 Bcr-abl negative cells expressing Tel-JAK1 kinase assessed as proliferation after 48 hrs by MTT assay; type: functional, cell-based; conditions: BaF3, 48 h; outline: as §1
[19] = target: cAMP-dependent protein kinase catalytic subunit beta (Homo sapiens) (UniProt P22694); conditions: 10 uM
[20] = target: Serine/threonine-protein kinase D2 (Homo sapiens) (UniProt Q9BZL6); experiment: Inhibition of human PKD2 activity at 10 uM by radiometric assay
Sequence of Serine/threonine-protein kinase D2 (Homo sapiens) (Q9BZL6 whole entry): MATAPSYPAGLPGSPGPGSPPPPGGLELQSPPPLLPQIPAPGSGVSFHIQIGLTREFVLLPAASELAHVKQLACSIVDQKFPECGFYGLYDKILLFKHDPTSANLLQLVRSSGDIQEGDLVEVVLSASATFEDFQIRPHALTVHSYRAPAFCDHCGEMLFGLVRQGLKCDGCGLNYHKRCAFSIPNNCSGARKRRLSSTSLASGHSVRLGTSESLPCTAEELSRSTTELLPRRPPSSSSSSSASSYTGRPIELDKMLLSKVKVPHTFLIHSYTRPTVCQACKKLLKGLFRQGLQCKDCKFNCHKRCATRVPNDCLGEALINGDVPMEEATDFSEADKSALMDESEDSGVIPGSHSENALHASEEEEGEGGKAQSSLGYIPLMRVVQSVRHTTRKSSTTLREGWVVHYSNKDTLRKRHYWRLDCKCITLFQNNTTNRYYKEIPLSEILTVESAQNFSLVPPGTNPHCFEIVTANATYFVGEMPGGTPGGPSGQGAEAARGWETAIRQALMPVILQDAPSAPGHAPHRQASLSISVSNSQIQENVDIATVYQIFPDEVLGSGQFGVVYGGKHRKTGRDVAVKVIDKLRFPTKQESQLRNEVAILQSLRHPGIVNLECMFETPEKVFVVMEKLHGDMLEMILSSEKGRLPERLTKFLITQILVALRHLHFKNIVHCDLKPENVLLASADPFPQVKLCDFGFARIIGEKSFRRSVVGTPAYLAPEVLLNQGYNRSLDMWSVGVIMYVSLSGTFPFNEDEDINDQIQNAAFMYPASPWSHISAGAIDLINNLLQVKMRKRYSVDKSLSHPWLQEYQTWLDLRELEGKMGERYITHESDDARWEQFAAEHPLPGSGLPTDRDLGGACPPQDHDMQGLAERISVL

[21] = target: Serine/threonine-protein kinase Chk2 (Homo sapiens) (UniProt O96017); experiment: Inhibition of human CHK2 activity at 10 uM by radiometric assay
Sequence of Serine/threonine-protein kinase Chk2 (Homo sapiens) (O96017 whole entry): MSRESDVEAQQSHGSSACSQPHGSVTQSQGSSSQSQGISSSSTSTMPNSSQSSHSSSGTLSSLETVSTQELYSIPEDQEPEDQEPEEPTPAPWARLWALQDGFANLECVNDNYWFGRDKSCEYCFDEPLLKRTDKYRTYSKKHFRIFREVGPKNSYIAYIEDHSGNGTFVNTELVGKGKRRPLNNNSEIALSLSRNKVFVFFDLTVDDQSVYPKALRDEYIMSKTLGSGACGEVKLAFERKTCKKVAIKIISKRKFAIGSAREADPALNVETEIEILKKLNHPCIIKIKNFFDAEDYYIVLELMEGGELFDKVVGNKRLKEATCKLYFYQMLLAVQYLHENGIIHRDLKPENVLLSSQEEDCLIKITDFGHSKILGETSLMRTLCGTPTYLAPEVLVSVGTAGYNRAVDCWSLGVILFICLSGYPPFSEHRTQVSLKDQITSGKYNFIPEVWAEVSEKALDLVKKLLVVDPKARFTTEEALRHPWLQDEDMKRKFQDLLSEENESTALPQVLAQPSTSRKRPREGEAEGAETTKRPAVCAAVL

[22] = Antiproliferative activity against mouse 32D cells transfected with p210 cells expressing Bcr-abl assessed as proliferation after 48 hrs by MTT assay; type: cell-based
K562 = experiment: Antiproliferative activity against human K562 expressing Bcr-abl assessed as proliferation after 48 hrs by MTT assay; type: functional, cell-based; conditions: K562, 48 h; outline: as §1
[23] = target: RAF proto-oncogene serine/threonine-protein kinase (Homo sapiens) (UniProt P04049); experiment: Inhibition of human c-RAF activity at 10 uM by radiometric assay
[24] = Antiproliferative activity against human M07e Bcr-abl negative cells expressing granulocyte-macrophage colony stimulating factor assessed as proliferation after 48 hrs by MTT assay; type: functional, cell-based; conditions: M-07e; outline: as §2
[25] = Antiproliferation activity against mouse BA/F3 cells expressing Bcr-abl A337N mutant assessed as cell viability after 48 hrs by MTT assay; type: functional, cell-based; conditions: BaF3, 48 h; outline: as §1
[26] = target: Casein kinase II subunit alpha (Homo sapiens) (UniProt P68400); experiment: Inhibition of human CK2 activity at 10 uM by radiometric assay
[27] = target: Tyrosine-protein kinase BTK (Homo sapiens) (UniProt Q06187); experiment: Inhibition of human BTK activity at 10 uM by radiometric assay
[28] = target: 5'-AMP-activated protein kinase catalytic subunit alpha-2 (Rattus norvegicus) (UniProt Q09137); conditions: 10 uM
Sequence of 5'-AMP-activated protein kinase catalytic subunit alpha-2 (Rattus norvegicus) (Q09137 whole entry): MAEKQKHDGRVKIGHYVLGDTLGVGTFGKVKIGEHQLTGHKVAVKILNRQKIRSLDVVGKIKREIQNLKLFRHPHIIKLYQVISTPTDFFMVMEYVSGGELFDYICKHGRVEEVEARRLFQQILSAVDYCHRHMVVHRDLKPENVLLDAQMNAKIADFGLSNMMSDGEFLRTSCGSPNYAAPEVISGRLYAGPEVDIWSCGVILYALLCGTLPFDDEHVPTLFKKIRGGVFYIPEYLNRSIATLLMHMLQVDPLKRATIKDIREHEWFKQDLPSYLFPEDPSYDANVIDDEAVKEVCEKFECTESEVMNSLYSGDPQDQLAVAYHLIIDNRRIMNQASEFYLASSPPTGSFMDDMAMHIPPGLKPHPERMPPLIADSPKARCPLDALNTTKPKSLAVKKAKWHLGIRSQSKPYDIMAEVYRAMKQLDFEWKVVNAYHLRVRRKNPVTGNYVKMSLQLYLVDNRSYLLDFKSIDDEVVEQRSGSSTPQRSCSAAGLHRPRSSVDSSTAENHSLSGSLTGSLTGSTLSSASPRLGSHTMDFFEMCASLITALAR

[29] = Antiproliferative activity against mouse BA/F3 Bcr-abl negative cells expressing TPR-MET kinase assessed as proliferation after 48 hrs by MTT assay; type: functional, cell-based; conditions: BaF3, 48 h; outline: as §1
[30] = target: Tyrosine-protein kinase CSK (Homo sapiens) (UniProt P41240); experiment: Inhibition of human CSK activity at 10 uM by radiometric assay
Sequence of Tyrosine-protein kinase CSK (Homo sapiens) (P41240 2-450 limits assumed): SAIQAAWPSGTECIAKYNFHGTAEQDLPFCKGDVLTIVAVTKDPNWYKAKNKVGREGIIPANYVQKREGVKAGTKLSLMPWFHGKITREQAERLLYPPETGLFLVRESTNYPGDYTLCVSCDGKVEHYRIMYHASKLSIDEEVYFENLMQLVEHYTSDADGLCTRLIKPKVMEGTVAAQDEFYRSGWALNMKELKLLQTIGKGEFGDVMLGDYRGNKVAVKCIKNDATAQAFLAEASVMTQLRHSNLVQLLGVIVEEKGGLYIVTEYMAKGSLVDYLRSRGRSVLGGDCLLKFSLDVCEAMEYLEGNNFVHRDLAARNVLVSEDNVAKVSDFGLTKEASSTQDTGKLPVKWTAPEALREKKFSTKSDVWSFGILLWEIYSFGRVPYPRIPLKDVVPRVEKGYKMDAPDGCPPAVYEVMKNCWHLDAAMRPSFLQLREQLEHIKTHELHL

[31] = target: MAP kinase-activated protein kinase 2 (Homo sapiens) (UniProt P49137); experiment: Inhibition of human MAPKAP-K2 activity at 10 uM by radiometric assay
[32] = target: Serine/threonine-protein kinase 3 (Homo sapiens) (UniProt Q13188); conditions: 10 uM
Sequence of Serine/threonine-protein kinase 3 (Homo sapiens) (Q13188 whole entry): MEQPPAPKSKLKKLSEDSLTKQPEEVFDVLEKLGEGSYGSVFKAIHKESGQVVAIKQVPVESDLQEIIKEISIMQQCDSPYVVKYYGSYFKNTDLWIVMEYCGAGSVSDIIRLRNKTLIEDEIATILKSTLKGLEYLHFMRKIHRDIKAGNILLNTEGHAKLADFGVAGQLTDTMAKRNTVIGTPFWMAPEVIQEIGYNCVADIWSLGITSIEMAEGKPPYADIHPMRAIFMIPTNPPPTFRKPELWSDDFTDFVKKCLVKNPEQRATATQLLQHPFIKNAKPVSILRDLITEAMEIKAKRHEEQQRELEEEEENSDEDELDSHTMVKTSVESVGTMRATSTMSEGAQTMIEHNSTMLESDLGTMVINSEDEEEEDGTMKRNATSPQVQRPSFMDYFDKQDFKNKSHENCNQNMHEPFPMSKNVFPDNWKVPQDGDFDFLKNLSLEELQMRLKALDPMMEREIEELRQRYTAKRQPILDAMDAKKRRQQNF

[33] = target: Serine/threonine-protein kinase Nek2 (Homo sapiens) (UniProt P51955); experiment: Inhibition of human NEK2 activity at 10 uM by radiometric assay
Sequence of Serine/threonine-protein kinase Nek2 (Homo sapiens) (P51955 whole entry): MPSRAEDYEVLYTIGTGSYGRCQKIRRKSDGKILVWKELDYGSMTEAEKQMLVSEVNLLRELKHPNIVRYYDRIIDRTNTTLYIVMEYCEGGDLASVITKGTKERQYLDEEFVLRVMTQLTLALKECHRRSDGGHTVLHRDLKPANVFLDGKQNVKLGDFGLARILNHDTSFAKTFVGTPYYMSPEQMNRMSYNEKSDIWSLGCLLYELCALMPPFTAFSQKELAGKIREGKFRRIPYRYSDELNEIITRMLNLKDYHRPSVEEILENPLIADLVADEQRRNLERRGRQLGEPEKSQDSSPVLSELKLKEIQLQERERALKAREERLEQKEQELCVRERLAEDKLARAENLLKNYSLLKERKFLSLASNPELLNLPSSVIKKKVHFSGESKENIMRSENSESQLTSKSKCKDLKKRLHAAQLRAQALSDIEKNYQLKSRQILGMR

[34] = target: Mast/stem cell growth factor receptor Kit (Homo sapiens) (UniProt P10721); experiment: Inhibition of human c-kit activity at 10 uM by radiometric assay
[35] = target: Platelet-derived growth factor receptor alpha (Homo sapiens) (UniProt P16234); conditions: 10 uM
Jurkat = experiment: Antiproliferative activity against human Jurkat Bcr-abl negative cells assessed as proliferation after 48 hrs by MTT assay; type: functional, cell-based; outline: as §1
[36] = Antiproliferative activity against mouse 32D Bcr-abl negative cells assessed as proliferation after 48 hrs by MTT assay

inhibition [1] [%] | inhibition [2] [%] | inhibition [4] [%] | inhibition [5] [%] | inhibition [8] [%] | inhibition [9] [%] | inhibition [10] [%] | inhibition [12] [%] | IC50 (HL-60) [nM] | inhibition [13] [%] | inhibition [15] [%] | inhibition [16] [%] | inhibition [17] [%] | inhibition [19] [%] | SMILES | IC50 [3] [nM] | IC50 [6] [nM] | IC50 [7] [nM] | IC50 [11] [nM] | IC50 [14] [nM] | IC50 [18] [nM] | also measured
62 | 10 | 27 | 7 | 4 | 66 | 2 | 29 | > 10000 | 22 | 17 | 43 | 27 | 1 | Cc1ccc(NC(=O)c2ccc(CN3CCN(C)CC3)cc2)cc1Nc1nccc(-c2cccnc2)n1 [IMATINIB] | 27 | 190 | > 10000 | 257 | 190 | > 10000 | inhibition [20]: 11%; inhibition [21]: 17%; IC50 [22]: 112 nM; IC50 (K562): 109 nM; inhibition [23]: 89%; IC50 [24]: > 10000 nM; IC50 [25]: 339 nM; inhibition [26]: 17%; inhibition [27]: 19%; inhibition [28]: 1%; IC50 [29]: > 10000 nM; inhibition [30]: 2%; inhibition [31]: 19%; inhibition [32]: 15%; inhibition [33]: 7%; inhibition [34]: 88%; inhibition [35]: 89%; IC50 (Jurkat): > 10000 nM; IC50 [36]: > 10000 nM
7 | 14 | 7 | 0 | 40 | 2 | 26 | 0 | > 10000 | 23 | 28 | 18 | 7 | 0 | NC(=O)c1cccc(-c2cc(Nc3ccc(OC(F)(F)F)cc3)ncn2)c1 | > 10000 | 138 | > 10000 | > 10000 | 138 | > 10000 | inhibition [20]: 55%; inhibition [21]: 0%; IC50 [22]: 187 nM; IC50 (K562): 273 nM; inhibition [23]: 0%; IC50 [24]: > 10000 nM; IC50 [25]: > 10000 nM; inhibition [26]: 0%; inhibition [27]: 7%; inhibition [28]: 0%; IC50 [29]: > 10000 nM; inhibition [30]: 0%; inhibition [31]: 0%; inhibition [32]: 0%; inhibition [33]: 3%; inhibition [34]: 39%; inhibition [35]: 0%; IC50 (Jurkat): > 10000 nM; IC50 [36]: > 10000 nM
